pEC50: −log10 of the molar value.
Experiments:
MT4 = assay: Concentration required to reduce the viability of mock-infected MT-4 cells by 50%.; type: functional; conditions: Homo sapiens
Method in brief: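 Mock-infected MT-4 cells were run in parallel with the antiviral assay: 1 × 10^6 cells/mL, serial compound dilutions, 4 days at 37 °C.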

[1] = Concentration required to achieve 50% protection of MT-4 cells against the cytopathic effect of HIV-1.; type: functional, cell-based; conditions: Homo sapiens, MT4
Method in brief: (§1)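 MT-4 cells at 1 × 10^6 cells/mL were infected with HIV-1 (HTLV-IIIB) or HIV-2 (LAV-2ROD) at an MOI of 0.02 (virus titrated as CCID50 in MT-4). Cells were plated immediately onto serial compound dilutions from DMSO stocks of 50 mM or higher. After 4 days at 37 °C, viable cells were counted by MTT.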

[2] = Concentration of compound required to reduce the viability of mock-infected PBL(peripheral blood lymphocytes) cells. by 50%; type: functional; conditions: Homo sapiens
[3] = Concentration required inhibit HIV-1 (HTLV-IIIb strain) replication in PBL(peripheral blood lymphocytes) cells.; type: functional, cell-based; conditions: Homo sapiens
Method in brief: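 Phytohemagglutinin-stimulated PBL at 1 × 10^6 cells/mL were infected with HIV-1 HTLV-IIIB at an MOI of 0.2 and cultured at 37 °C with varied compound concentrations. On day 4 cells were subcultured 1:5 into fresh medium with compound. On day 7, p24 antigen in the supernatant was measured by sandwich ELISA, and EC50 was derived.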

[4] = Concentration of compound required to reduce the viability of mock-infected HIV-2 (LAV-2ROD)/MT-4 cells by 50%; type: functional; conditions: Homo sapiens, MT4
Method in brief: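 Mock-infected MT-4 cells, run in parallel with the HIV-2 LAV-2ROD antiviral assay. Cells at 1 × 10^6 cells/mL were plated into wells holding serial compound dilutions, with DMSO stocks at 50 mM or higher. After 4 days at 37 °C, viable cells were counted by the MTT method.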

[5] = Concentration required inhibit HIV-2 (LAV-2ROD)replication in MT-4 cells.; type: functional, cell-based; conditions: Homo sapiens, MT4; method in brief: as §1

pEC50 [1]	SMILES	CC50 (MT4) [µM]	CC50 [2] [µM]	pEC50 [3]	CC50 [4] [µM]	pEC50 [5]
5.60	C=CCc1c(Sc2ccccc2)n(COCCO)c(=O)[nH]c1=O	183				
7.20	CC(C)c1c(Sc2ccccc2)n(COCCO)c(=O)[nH]c1=O	231				
4.09	Cc1c(Sc2cccc(O)c2)n(COCCO)c(=O)[nH]c1=O	446				
6.01	Cc1c(Sc2ccccc2)n(COCCO)c(=S)[nH]c1=O	123				
4.15	Cc1ccccc1Sc1c(C)c(=O)[nH]c(=O)n1COCCO	> 250				
6.92	CCc1c(Sc2ccccc2)n(COCCO)c(=O)[nH]c1=O	400	108	6.72	400	< 3.40
5.47	CCCc1c(Sc2ccccc2)n(COCCO)c(=O)[nH]c1=O	244				
4.89	Cc1c(Sc2cccc(Cl)c2)n(COCCO)c(=O)[nH]c1=O	210				
5.00	Cc1c(Sc2cccc(I)c2)n(COCCO)c(=O)[nH]c1=O	106				
5.59	Cc1cccc(Sc2c(C)c(=O)[nH]c(=O)n2COCCO)c1	420				
5.57	CCc1cccc(Sc2c(C)c(=O)[nH]c(=O)n2COCCO)c1	181				
5.24	Cc1c(Sc2cccc(Br)c2)n(COCCO)c(=O)[nH]c1=O	141				
< 3.89	Cc1c(Sc2ccccc2Cl)n(COCCO)c(=O)[nH]c1=O	130				
< 5.18	COC(=O)c1c(Sc2ccccc2)n(COCCO)c(=O)[nH]c1=O	6.6				
< 3.45	Cc1c(Sc2cccc(C(=O)O)c2)n(COCCO)c(=O)[nH]c1=O	352				

Second part, the molecule before the results:

SMILES	pEC50 [1]	CC50 (MT4) [µM]	CC50 [2] [µM]	pEC50 [3]	CC50 [4] [µM]	pEC50 [5]
Cc1cc(C)cc(Sc2c(C)c(=O)[nH]c(=O)n2COCCO)c1		243				
Cc1c(Sc2ccccc2[N+](=O)[O-])n(COCCO)c(=O)[nH]c1=O	3.85	> 250				
Cc1c(Sc2cccc(C(F)(F)F)c2)n(COCCO)c(=O)[nH]c1=O	4.35	196				
Cc1c(Sc2cccc(F)c2)n(COCCO)c(=O)[nH]c1=O	5.48	282				
CC(=O)c1cccc(Sc2c(C)c(=O)[nH]c(=O)n2COCCO)c1	5.14	228				
Cc1c(Sc2ccccc2)n(COCCO)c(=O)[nH]c1=O [HEPT]	5.15	743	640	5.10	740	< 3.60
COc1ccccc1Sc1c(C)c(=O)[nH]c(=O)n1COCCO	4.72	> 250				
Cc1c(Sc2ccc(C#N)cc2)n(COCCO)c(=O)[nH]c1=O	< 3.60	> 250				
Cc1c(Sc2cccc(CO)c2)n(COCCO)c(=O)[nH]c1=O	< 3.53	292				
O=C(Nc1ccccc1)c1c(Sc2ccccc2)n(COCCO)c(=O)[nH]c1=O	< 4.74	18				
CCc1c(Sc2cc(Cl)cc(Cl)c2)n(COCCO)c(=O)[nH]c1=O	7.85	51				
CC(=O)c1ccc(Sc2c(C)c(=O)[nH]c(=O)n2COCCO)cc1	< 3.96	110				
Cc1c(Sc2cc(Cl)cc(Cl)c2)n(COCCO)c(=O)[nH]c1=O	5.89	130				
Cc1c(Sc2ccc(F)cc2)n(COCCO)c(=O)[nH]c1=O	< 3.60	> 250				
CCc1c(Sc2cc(C)cc(C)c2)n(COCCO)c(=O)[nH]c1=O		149				
Cc1c(Sc2cccc(C(C)(C)C)c2)n(COCCO)c(=O)[nH]c1=O	4.92	75				
Cc1c(Sc2cccc(C#N)c2)n(COCCO)c(=O)[nH]c1=O	5.00	234				
Cc1ccc(Sc2c(C)c(=O)[nH]c(=O)n2COCCO)cc1	3.66	> 250				
COC(=O)c1cccc(Sc2c(C)c(=O)[nH]c(=O)n2COCCO)c1	5.10	221				
Cc1c(Sc2ccc([N+](=O)[O-])cc2)n(COCCO)c(=O)[nH]c1=O	< 3.72	190				
Cc1c(Sc2ccc(O)cc2)n(COCCO)c(=O)[nH]c1=O	< 3.56	277				
COc1cccc(Sc2c(C)c(=O)[nH]c(=O)n2COCCO)c1	4.66	> 250				
Cc1cn([C@H]2C[C@H](N=[N+]=[N-])[C@@H](CO)O2)c(=O)[nH]c1=O [ZIDOVUDINE]	8.22	7.8				
Cc1cc(C)cc(Sc2c(C(C)C)c(=O)[nH]c(=O)n2COCCO)c1		128				
Cc1c(Sc2ccc(Cl)cc2)n(COCCO)c(=O)[nH]c1=O	< 3.60	> 250				
Cc1cc(C)cc(Sc2c(C)c(=O)[nH]c(=S)n2COCCO)c1	6.66	172				
Cc1c(Sc2cccc([N+](=O)[O-])c2)n(COCCO)c(=O)[nH]c1=O	4.47	170				
Cc1c(Sc2cccc(C(N)=O)c2)n(COCCO)c(=O)[nH]c1=O	< 3.51	306				
COc1ccc(Sc2c(C)c(=O)[nH]c(=O)n2COCCO)cc1	< 3.60	> 250				

— ChEMBL document CHEMBL1125288, “Structure-activity relationships of 1-[(2-hydroxyethoxy)methyl]-6-(phenylthio)thymine analogues: effect of substitutions at the C-6 phenyl ring and at the C-5 position on anti-HIV-1 activity” (J Med Chem, 1992)
